Columns and labels:
Format in all cases: functional
Candida albicans [1] = test: Antifungal activity against Candida albicans ATCC 10231 assessed as inhibition of fungal growth at 200 uM after 24 hrs by microplate analysis; settings: ATCC 10231, 24 h
Procedure, shortened: (§1)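 Broth microdilution in RPMI-1640. Peptide DMSO stocks were diluted to final concentrations of 200–3.125, with DMSO ≤2%. Inoculum was 1–5×10³ CFU/mL from Sabouraud-chloramphenicol agar cultures (24 h, 35 °C). Plates were held in a moist, dark chamber at 35 °C: 24 h for C. albicans, 48 h for C. neoformans.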

Candida albicans [2] = test: Antifungal activity against Candida albicans ATCC 10231 assessed as inhibition of fungal growth at 100 uM after 24 hrs by microplate analysis; settings: ATCC 10231, 24 h; procedure, shortened: as §1
Candida albicans [3] = test: Antifungal activity against Candida albicans ATCC 10231 assessed as inhibition of fungal growth at 50 uM after 24 hrs by microplate analysis; settings: ATCC 10231, 24 h; procedure, shortened: as §1
Candida albicans [4] = test: Antifungal activity against Candida albicans ATCC 10231 assessed as inhibition of fungal growth at 25 uM after 24 hrs by microplate analysis; settings: ATCC 10231, 24 h; procedure, shortened: as §1
Candida albicans [5] = test: Antifungal activity against Candida albicans ATCC 10231 assessed as inhibition of fungal growth at 12.5 uM after 24 hrs by microplate analysis; settings: ATCC 10231, 24 h; procedure, shortened: as §1
Candida albicans [6] = test: Antifungal activity against Candida albicans ATCC 10231 assessed as inhibition of fungal growth at 6.25 uM after 24 hrs by microplate analysis; settings: ATCC 10231, 24 h; procedure, shortened: as §1
Cryptococcus neoformans [7] = test: Antifungal activity against Cryptococcus neoformans ATCC 32264 assessed as inhibition of fungal growth at 200 uM after 48 hrs by microplate analysis; settings: ATCC 32264, 48 h; procedure, shortened: as §1
Cryptococcus neoformans [8] = test: Antifungal activity against Cryptococcus neoformans ATCC 32264 assessed as inhibition of fungal growth at 100 uM after 48 hrs by microplate analysis; settings: ATCC 32264, 48 h; procedure, shortened: as §1
Cryptococcus neoformans [9] = test: Antifungal activity against Cryptococcus neoformans ATCC 32264 assessed as inhibition of fungal growth at 50 uM after 48 hrs by microplate analysis; settings: ATCC 32264, 48 h; procedure, shortened: as §1
Cryptococcus neoformans [10] = test: Antifungal activity against Cryptococcus neoformans ATCC 32264 assessed as inhibition of fungal growth at 25 uM after 48 hrs by microplate analysis; settings: ATCC 32264, 48 h; procedure, shortened: as §1
Cryptococcus neoformans [11] = test: Antifungal activity against Cryptococcus neoformans ATCC 32264 assessed as inhibition of fungal growth at 12.5 uM after 48 hrs by microplate analysis; settings: ATCC 32264, 48 h; procedure, shortened: as §1
Cryptococcus neoformans [12] = test: Antifungal activity against Cryptococcus neoformans ATCC 32264 assessed as inhibition of fungal growth at 6.25 uM after 48 hrs by microplate analysis; settings: ATCC 32264, 48 h; procedure, shortened: as §1

Row | Compound | inhibition at 200 µM (Candida albicans [1]) [%] | inhibition at 100 µM (Candida albicans [2]) [%] | inhibition at 50 µM (Candida albicans [3]) [%] | inhibition at 25 µM (Candida albicans [4]) [%] | inhibition at 12.5 µM (Candida albicans [5]) [%] | inhibition at 6.25 µM (Candida albicans [6]) [%] | inhibition at 200 µM (Cryptococcus neoformans [7]) [%] | inhibition at 100 µM (Cryptococcus neoformans [8]) [%] | inhibition at 50 µM (Cryptococcus neoformans [9]) [%] | inhibition at 25 µM (Cryptococcus neoformans [10]) [%] | inhibition at 12.5 µM (Cryptococcus neoformans [11]) [%] | inhibition at 6.25 µM (Cryptococcus neoformans [12]) [%]
1 | H-RWWKWWWWWRRWKWKK-NH2 | 100 | 99.1 | 95.8 | 30.9 | 14.8 | 8.72 | 100 | 90 | 77.5 | 44.2 | 31.5 | 22.6
2 | H-KQIKIWFQNKKMKWKK-NH2 [KQIKIWFQNKKMKWKK-NH2] | 100 | 100 | 100 | 8.41 | 5.97 | 3.24 | 100 | 100 | 100 | 98.5 | 72 | 64.5
3 | C[C@@H]1[C@H](O)[C@@H](C)/C=C/C=C/C=C/C=C/C=C/C=C/C=C/[C@H](O[C@@H]2O[C@H](C)[C@@H](O)[C@H](N)[C@@H]2O)C[C@@H]2O[C@](O)(C[C@@H](O)C[C@@H](O)[C@H](O)CC[C@@H](O)C[C@@H](O)CC(=O)O[C@H]1C)C[C@H](O)[C@H]2C(=O)O [AMPHOTERICIN B] | 100 | 100 | 100 | 100 | 100 | 100 | 100 | 100 | 100 | 100 | 100 | 100
4 | H-RQIRIWFQNRRMRWRR-NH2 | 100 | 100 | 98.9 | 6.16 | 4.38 | 3.71 | 100 | 100 | 100 | 81.7 | 77.5 | 43.3
5 | CC[C@H](C)[C@H](NC(=O)[C@H](CCCCN)NC(=O)[C@@H](NC(=O)[C@H](CCC(N)=O)NC(=O)[C@H](CCCNC(=N)N)NC(=O)[C@H](Cc1c[nH]c2ccccc12)NC(=O)[C@H](CCCNC(=N)N)NC(=O)[C@H](Cc1ccccc1)NC(=O)[C@@H](N)Cc1cnc[nH]1)[C@@H](C)CC)C(=O)N[C@@H](Cc1c[nH]c2ccccc12)C(=O)N[C@@H](Cc1ccccc1)C(=O)N[C@@H](CCC(N)=O)C(=O)N[C@@H](CC(N)=O)C(=O)N[C@@H](CCCNC(=N)N)C(=O)N[C@@H](CCCNC(=N)N)C(=O)N[C@@H](CC[S+](C)[O-])C(=O)N[C@@H](CCCCN)C(=O)N[C@@H](Cc1c[nH]c2ccccc12)C(=O)N[C@@H](CCCCN)C(=O)N[C@@H](CCCCN)C(N)=O (some centres undefined) | 100 | 100 | 93.7 | 5.96 | 3.95 | 2.9 | 100 | 100 | 100 | 100 | 99.3 | 95.1
6 | N=C(N)NCCC[C@H](NC(=O)CNC(=O)[C@@H](N)Cc1ccc(O)cc1)C(=O)N[C@@H](CCCCN)C(=O)N[C@@H](CCCCN)C(=O)N[C@@H](CCCNC(=N)N)C(=O)N[C@@H](CCCNC(=N)N)C(=O)N[C@@H](CCC(N)=O)C(=O)N[C@@H](CCCNC(=N)N)C(=O)N[C@@H](CCCNC(=N)N)C(=O)N[C@@H](CCCNC(=N)N)C(=O)N[C@@H](CS)C(N)=O | 99.1 | 99.1 | 6.75 | 6.71 | 6.12 | 4.97 | 100 | 100 | 61.3 | 1.75 | 0 | 0
7 | CC(=O)N1CCN(c2ccc(OCC3COC(Cn4ccnc4)(c4ccc(Cl)cc4Cl)O3)cc2)CC1 (centres undefined) [KETOCONAZOLE] | 100 | 100 | 100 | 100 | 100 | 100 | 100 | 100 | 100 | 100 | 100 | 100

— ChEMBL document CHEMBL1649370, “Penetratin analogues acting as antifungal agents” (2011)
